According to ChEMBL document CHEMBL1157638, “Fluorescent epigenetic small molecule induces expression of the tumor suppressor ras-association domain family 1A and inhibits human prostate xenograft” (J Med Chem, 2010):
Active and inactive are the calls of the source. The calls are words filed in the database; no cut-off is given here.

Experiments:
PC-3 [1] = test: Growth inhibition of human PC3 cells after 24 hrs by trypan blue exclusion method; assay type: functional; settings: PC-3, 24 h
Procedure, shortened: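 PC-3 cells grown in phenol red-free IMEM with 10% FBS, 2 mM glutamine and penicillin/streptomycin at 37 °C, 5% CO2. Seeded in triplicate at 1.5 × 10⁴ cells/well. After 24 h, treated with DMSO vehicle or 1, 5, 15, 30 or 60 μM compound for 24 h. Cells trypsinized, stained with 0.4% trypan blue, and live and dead cells counted by hemocytometer. Mean ± SEM of three independent observations.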

PC-3 [2] = test: Decrease in DNA synthesis in human PC3 cells at 5 uM after 24 hrs by BrdU incorporation assay; assay type: functional, cell-based
Procedure, shortened: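 PC-3 cells were seeded at 2 × 10⁴ cells/well and exposed to 5 μM compound or DMSO for 24 h. BrdU incorporation was read by chemiluminescent cell proliferation ELISA on a luminometer. Background without anti-BrdU-peroxidase was subtracted and values were normalized to untreated control. Values are mean ± SEM.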

[3] = biological target: DNA (cytosine-5)-methyltransferase 1 (Homo sapiens) (UniProt P26358); test: Inhibition of DNA methyltransferase activity in human PC3 cells at 15 uM after 3 days; assay type: cell-based; settings: PC-3
Procedure, shortened: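 PC-3 cells in complete growth medium treated 3 days with compound, then harvested. Nuclear extracts prepared by kit protocol, and DNMT activity measured with a commercial DNMT activity kit against untreated cells. Mean of three independent experiments ± SEM.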

PC-3 [4] = test: Increase in RASSF1A gene expression in human PC3 cells at 15 uM after 3 days hrs by RT-PCR; assay type: functional
Procedure, shortened: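 PC-3 cells incubated 3 days with compound, then RNA extracted with TRIzol. 500 ng total RNA reverse-transcribed with random hexamers. RASSF1A amplified with previously described primers and conditions. Products run on 1.5% agarose and stained with ethidium bromide. Bands quantified by densitometry against untreated cells, with RASSF1A re-expression from the reference alkaloid set to 100%.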

PC-3 [5] = test: […] in RASSF1A gene expression in human PC3 cells at 15 uM after 3 days hrs by RT-PCR; assay type: functional, cell-based

DNA (cytosine-5)-methyltransferase 1 (Homo sapiens), sequence (P26358 whole entry): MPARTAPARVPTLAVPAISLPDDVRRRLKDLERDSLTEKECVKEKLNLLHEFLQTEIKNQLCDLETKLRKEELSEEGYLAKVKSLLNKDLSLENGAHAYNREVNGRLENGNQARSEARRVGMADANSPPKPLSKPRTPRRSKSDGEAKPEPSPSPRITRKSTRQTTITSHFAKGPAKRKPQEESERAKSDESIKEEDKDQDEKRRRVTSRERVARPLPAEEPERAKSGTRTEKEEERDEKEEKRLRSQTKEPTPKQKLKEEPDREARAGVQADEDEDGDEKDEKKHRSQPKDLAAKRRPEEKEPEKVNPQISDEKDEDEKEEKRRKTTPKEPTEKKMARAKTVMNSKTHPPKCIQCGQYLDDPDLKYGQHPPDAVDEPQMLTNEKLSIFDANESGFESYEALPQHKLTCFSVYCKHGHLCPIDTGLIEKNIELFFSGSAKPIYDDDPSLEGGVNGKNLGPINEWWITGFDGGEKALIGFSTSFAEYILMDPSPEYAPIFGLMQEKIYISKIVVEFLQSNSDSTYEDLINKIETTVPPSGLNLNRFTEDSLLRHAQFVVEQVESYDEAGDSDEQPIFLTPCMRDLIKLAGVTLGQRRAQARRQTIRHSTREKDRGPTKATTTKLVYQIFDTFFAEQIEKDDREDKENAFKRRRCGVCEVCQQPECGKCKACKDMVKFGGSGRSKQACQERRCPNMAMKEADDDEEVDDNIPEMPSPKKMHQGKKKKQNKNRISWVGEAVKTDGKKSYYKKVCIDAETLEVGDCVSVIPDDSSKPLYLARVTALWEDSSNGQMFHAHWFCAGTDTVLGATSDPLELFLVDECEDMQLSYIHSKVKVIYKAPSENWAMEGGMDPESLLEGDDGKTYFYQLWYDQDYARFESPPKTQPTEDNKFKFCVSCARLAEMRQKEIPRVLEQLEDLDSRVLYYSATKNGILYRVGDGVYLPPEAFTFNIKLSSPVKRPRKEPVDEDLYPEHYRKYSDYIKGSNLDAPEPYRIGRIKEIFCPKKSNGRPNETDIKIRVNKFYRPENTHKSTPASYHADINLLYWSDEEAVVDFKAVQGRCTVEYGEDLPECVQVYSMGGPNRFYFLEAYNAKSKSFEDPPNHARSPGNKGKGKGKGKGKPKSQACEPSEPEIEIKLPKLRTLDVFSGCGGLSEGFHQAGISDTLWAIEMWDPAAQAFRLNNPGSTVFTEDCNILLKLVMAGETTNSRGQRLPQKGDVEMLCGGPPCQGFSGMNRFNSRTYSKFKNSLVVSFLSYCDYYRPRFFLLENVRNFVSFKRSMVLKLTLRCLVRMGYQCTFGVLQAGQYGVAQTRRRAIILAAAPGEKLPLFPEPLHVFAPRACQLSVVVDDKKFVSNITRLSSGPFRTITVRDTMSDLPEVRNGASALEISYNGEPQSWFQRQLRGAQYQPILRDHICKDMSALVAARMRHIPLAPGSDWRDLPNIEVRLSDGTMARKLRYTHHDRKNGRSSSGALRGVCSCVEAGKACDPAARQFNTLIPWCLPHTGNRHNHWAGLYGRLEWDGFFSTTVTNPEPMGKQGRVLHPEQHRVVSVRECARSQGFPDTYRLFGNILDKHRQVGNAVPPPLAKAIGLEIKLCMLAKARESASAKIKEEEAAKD

GI50 (PC-3 [1]) [µM] | Activity [3] | SMILES | Activity (PC-3 [2]) | Activity (PC-3 [4]) | Activity (PC-3 [5])
15.3 | Active | COc1ccc2c(c1)[nH]c1cc(O)c(C)cc12 | Active | – | –
18.7 | Active | COc1ccc2c(c1)[nH]c1c(C)c(O)ccc12 | – | – | –
48.9 | – | COc1ccc2c(c1)[nH]c1cc(OCc3ccccc3)c(C)cc12 | – | inactive | inactive
17.6 | Active | COc1ccc2c(c1)[nH]c1c(C)c(OCc3ccccc3)ccc12 | Active | 50% | –
22.9 | – | COc1ccc2c(c1)[nH]c1cc(OS(=O)(=O)c3cccc4c(N(C)C)cccc34)c(C)cc12 | – | inactive | inactive
